Consider 15 compounds from ChEMBL document CHEMBL3817745, “Structure-Activity Relationship for the 4(3H)-Quinazolinone Antibacterials” (J Med Chem, 2016).

Data set [1] deals with Staphylococcus aureus. Nature of the data set: Antibacterial activity against vancomycin/methicillin-resistant Staphylococcus aureus VRS1 clinical isolate incubated for 16 to 20 hrs by microdilution method. In kind it is functional. For orientation: In broth dilution the organism is exposed to a series of concentrations in liquid medium.
Data set [2] relates to Staphylococcus aureus. As to the kind of experiment: Antibacterial activity against vancomycin/methicillin-resistant Staphylococcus aureus VRS2 clinical isolate incubated for 16 to 20 hrs by microdilution method. In kind it is functional.
The test system of data set [3] is Staphylococcus epidermidis. Nature of the data set: Antibacterial activity against Staphylococcus epidermidis ATCC 35547 incubated for 16 to 20 hrs by microdilution method. In kind it is functional. The method in brief:
(§1)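 CLSI broth microdilution. 2-fold serial dilutions were made in cation-adjusted Mueller–Hinton broth, with 5% lysed horse blood added for Streptococcus strains, in triplicate. Inoculum 5×10^5 CFU/mL. Plates incubated 36 °C for 16–20 h. MIC taken as the lowest concentration visibly inhibiting growth.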

In data set [4] the test system is Streptococcus oralis. Nature of the data set: Antibacterial activity against Streptococcus oralis ATCC 9811 incubated for 16 to 20 hrs by microdilution method. In kind it is functional. A digest of the protocol:
as §1

Data set [5] deals with Streptococcus pyogenes. As to the kind of experiment: Antibacterial activity against Streptococcus pyogenes ATCC 49399 incubated for 16 to 20 hrs by microdilution method. In kind it is functional. A digest of the protocol: as §1
Data set [6] has as its system Bacillus cereus. Nature of the data set: Antibacterial activity against Bacillus cereus ATCC 13061 incubated for 16 to 20 hrs by microdilution method. In kind it is functional. A digest of the protocol:
as §1

Data set [7] concerns Staphylococcus aureus. Nature of the data set: Antibacterial activity against methicillin-susceptible Staphylococcus aureus ATCC 29213 incubated for 16 to 20 hrs by microdilution method. In kind it is functional.
Data set [8] has as its system Mus musculus. Nature of the data set: AUC (0 to last) in ICR mouse peritonitis model infected with methicillin resistant Staphylococcus aureus ATCC 27660 at 10 mg/kg, iv administered as single dose measured up to 8 hrs by UPLC analysis. Also noted: dose 10 mg/kg, time 0 - last, route intravenous. The note with it: in vivo, 8 h. In kind it is ADME, organism-based. The method in brief:
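Fast PK: female ICR mice (n = 2 per time point) given single tail-vein iv injection at 5, 10 or 20 mg/kg in 25% DMSO/65% propylene glycol/10% water (2.5, 5 or 10 mg/mL); terminal cardiac blood at 5 min, 40 min, 2, 4, 8 h; plasma analysed by UPLC with internal standard calibration.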

Data set [9] deals with HepG2. As to the kind of experiment: Cytotoxicity against human HepG2 cells incubated for 16 hrs by XTT assay. In kind it is cell-based. The note with it: HepG2, 16 h. The method in brief:
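HepG2 cells were tested with an XTT viability read-out, in triplicate. IC50 was obtained by nonlinear regression.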
(In general: Tetrazolium assays rely on reduction of a dye to a coloured formazan, in cell work by metabolically active cells.)

A short description of data set [10]: Hemolytic activity against human RBC at 64 ug/ml relative to control. In kind it is ADME, cell-based, Erythrocyte. The note with it: erythrocyte. A digest of the protocol:
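Hemolysis was measured at a fixed 64 μg/mL on a 10% red-cell suspension from heparinized human blood. Triton-X served as the positive control, and results are given as percent hemolysis.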

For data set [11], the system named is Enterococcus faecium. Nature of the data set: Antibacterial activity against Enterococcus faecium NCTC 7171 incubated for 16 to 20 hrs by microdilution method. In kind it is functional. A digest of the protocol:
as §1

Data set [12] concerns Klebsiella pneumoniae. Nature of the data set: Antibacterial activity against Klebsiella pneumoniae ATCC 700603 incubated for 16 to 20 hrs by microdilution method. In kind it is functional. The method in brief:
as §1

Data set [13] deals with Acinetobacter baumannii. As to the kind of experiment: Antibacterial activity against Acinetobacter baumannii ATCC 17961 incubated for 16 to 20 hrs by microdilution method. In kind it is functional. The method in brief: as §1
The subject of data set [14] is Pseudomonas aeruginosa. Nature of the data set: Antibacterial activity against Pseudomonas aeruginosa […] incubated for 16 to 20 hrs by microdilution method. In kind it is functional. A digest of the protocol: as §1
The subject of data set [15] is Escherichia coli. Nature of the data set: Antibacterial activity against Escherichia coli ATCC 25922 incubated for 16 to 20 hrs by microdilution method. In kind it is functional. A digest of the protocol:
as §1

Data set [16] concerns Klebsiella aerogenes. Nature of the data set: Antibacterial activity against Enterobacter aerogenes ATCC 35029 incubated for 16 to 20 hrs by microdilution method. In kind it is functional. The method in brief: as §1

The MIC is the lowest concentration that inhibits growth of the organism. Broadly, the IC50 is the point on the concentration scale where inhibition reaches its midpoint. A high value points to weaker potency.

≈ marks a conversion by molar mass, not a printed value.

`CN[C@@H](CC(C)C)C(=O)N[C@H]1C(=O)N[C@@H](CC(N)=O)C(=O)N[C@H]2C(=O)N[C@H]3C(=O)N[C@H](C(=O)N[C@@H](C(=O)O)c4cc(O)cc(O)c4-c4cc3ccc4O)[C@H](O)c3ccc(c(Cl)c3)Oc3cc2cc(c3O[C@H]2O[C@@H](CO)[C@H](O)[C@@H](O)[C@@H]2O[C@@H]2C[C@@](C)(N)[C@@H](O)[C@@H](C)O2)Oc2ccc(cc2Cl)[C@H]1O`: the MIC stood at 512 µg/mL (≈ 353 µM) in data set [1]; 64 µg/mL (≈ 44.2 µM) in [2]; 16 µg/mL (≈ 11 µM) in [3]; 0.5 µg/mL (≈ 0.345 µM) in [4]; 0.5 µg/mL (≈ 0.345 µM) in data set [5]; 1 µg/mL (≈ 0.69 µM) in data set [6].

For `CC(=O)NCc1cccc(-n2c(/C=C/c3ccc(C#N)cc3)nc3ccccc3c2=O)c1`, the MIC in [7] is 0.015 µg/mL (≈ 0.0357 µM); in [11], at least 8 µg/mL; in data set [12], at least 16 µg/mL; in [13], at least 16 µg/mL; in [14] it was at least 16 µg/mL; in data set [15], at least 16 µg/mL. This compound also registered an MIC in data set [16] of at least 16 µg/mL. Also, the AUClast in data set [8] is 142 µg·min/mL. This compound gave an IC50 in [9] of 99 µg/mL (≈ 235 µM). In data set [10], the Activity is reported as below 1%.

For `COc1ccc(/C=C/c2nc3ccccc3c(=O)n2-c2cccc(O)c2)cc1`, the MIC in data set [7] was 4 µg/mL (≈ 10.8 µM); in data set [11], at least 8 µg/mL; in [12] it was at least 16 µg/mL; in data set [13], at least 16 µg/mL; in data set [14] it was at least 16 µg/mL; in [15] it was at least 16 µg/mL. The compound also yielded an MIC in data set [16] of at least 16 µg/mL.

Regarding `O=c1c2ccccc2nc(/C=C/c2ccc3c(c2)OCO3)n1-c1cccc(O)c1`, the MIC in [7] was 2 µg/mL (≈ 5.2 µM); in data set [11] it was at least 8 µg/mL; in [12], at least 16 µg/mL; in data set [13], at least 16 µg/mL; in [14], at least 16 µg/mL; in data set [15] it was at least 16 µg/mL. This compound also displayed an MIC in data set [16] of at least 16 µg/mL.

For `O=c1c2ccccc2nc(Cc2ccccc2)n1-c1cccc(O)c1`, the MIC in [7] is 32 µg/mL (≈ 97.5 µM); in data set [11] it was at least 8 µg/mL; in data set [12], at least 16 µg/mL; in data set [13] it was at least 16 µg/mL; in data set [14], at least 16 µg/mL; in data set [15], at least 16 µg/mL. This compound had an MIC in data set [16] of at least 16 µg/mL.

As for `N#Cc1ccc(/C=C/c2nc3ccccc3c(=O)n2-c2cccc(C(=O)NCCO)c2)cc1`, the MIC in data set [7] is 1 µg/mL (≈ 2.29 µM); in data set [11], at least 8 µg/mL; in data set [12] it was at least 16 µg/mL; in [13] it was at least 16 µg/mL; in data set [14] it was at least 16 µg/mL; in data set [15] it was at least 16 µg/mL. This compound registered an MIC in data set [16] of at least 16 µg/mL. Moreover, in [8], the AUClast worked out at 425 µg·min/mL. Also, the IC50 in [9] was 70.2 µg/mL (≈ 161 µM). Besides, the Activity in [10] is recorded as below 1%.

In the case of `CC(=O)Nc1cccc(-n2c(/C=C/c3ccc(F)cc3)nc3ccccc3c2=O)c1`, the minimal inhibitory concentration (MIC) is 1 µg/mL (≈ 2.5 µM) in data set [7]; at least 8 µg/mL in data set [11]; at least 16 µg/mL in data set [12]; at least 16 µg/mL in data set [13]; at least 16 µg/mL in data set [14]; at least 16 µg/mL in data set [15]. Also, the MIC in data set [16] is at least 16 µg/mL. The compound further displayed an AUClast in [8] of 284 µg·min/mL. This compound also showed an IC50 in [9] of 46.6 µg/mL (≈ 117 µM). The Activity in data set [10] was 3.6%.

For the compound `O=c1c2ccccc2nc(/C=C/c2ccccc2)n1-c1cccc(O)c1`, the MIC in [7] was 0.5 µg/mL (≈ 1.47 µM); in data set [11], at least 8 µg/mL; in data set [12], at least 16 µg/mL; in data set [13] it was at least 16 µg/mL; in [14], at least 16 µg/mL; in [15], at least 16 µg/mL. Moreover, in data set [16], the MIC is at least 16 µg/mL.

In the case of `Nc1ccc(/C=C/c2nc3ccccc3c(=O)n2-c2cccc(O)c2)cc1`, the MIC in data set [7] is 16 µg/mL (≈ 45 µM); in data set [11], at least 8 µg/mL; in data set [12], at least 16 µg/mL; in data set [13] it was at least 16 µg/mL; in [14], at least 16 µg/mL; in [15], at least 16 µg/mL. In data set [16], this compound showed an MIC of at least 16 µg/mL.

`O=c1c2ccccc2nc(/C=C/c2ccncc2)n1-c1cccc(O)c1`: the MIC in data set [7] was 2 µg/mL (≈ 5.86 µM); in data set [11], at least 8 µg/mL; in data set [12] it was at least 16 µg/mL; in data set [13], at least 16 µg/mL; in data set [14], at least 16 µg/mL; in data set [15] it was at least 16 µg/mL. This compound gave an MIC in data set [16] of at least 16 µg/mL.

With `O=c1c2ccccc2nc(CCc2ccccc2)n1-c1cccc(O)c1`, the MIC in [7] was 0.06 µg/mL (≈ 0.175 µM); in data set [11], at least 8 µg/mL; in data set [12], at least 16 µg/mL; in [13], at least 16 µg/mL; in [14] it was at least 16 µg/mL; in data set [15], at least 16 µg/mL. In data set [16], this compound displayed an MIC of at least 16 µg/mL.

`N#Cc1ccc(/C=C/c2nc3cc(C(=O)O)ccc3c(=O)n2-c2cccc(C(=O)O)c2)cc1`: the MIC is 128 µg/mL (≈ 293 µM) in data set [7]; at least 8 µg/mL in data set [11]; at least 16 µg/mL in [12]; at least 16 µg/mL in [13]; at least 16 µg/mL in data set [14]; at least 16 µg/mL in data set [15]. Moreover, the MIC in [16] is at least 16 µg/mL.

As to `O=c1c2ccccc2nc(/C=C/c2ccc(C(F)(F)F)cc2)n1-c1cccc(O)c1`, the MIC in data set [7] is 128 µg/mL (≈ 313 µM); in data set [11] it was at least 8 µg/mL; in data set [12], at least 16 µg/mL; in data set [13] it was at least 16 µg/mL; in data set [14] it was at least 16 µg/mL; in data set [15] it was at least 16 µg/mL. In [16], the MIC is at least 16 µg/mL.

For the compound `CS(=O)(=O)Nc1cccc(-n2c(/C=C/c3ccc(F)cc3)nc3ccccc3c2=O)c1`, the MIC was 0.125 µg/mL (≈ 0.287 µM) in data set [7]; at least 8 µg/mL in data set [11]; at least 16 µg/mL in data set [12]; at least 16 µg/mL in [13]; at least 16 µg/mL in data set [14]; at least 16 µg/mL in data set [15]. The MIC in data set [16] is at least 16 µg/mL. Besides, the AUClast in [8] came to 819 µg·min/mL. This compound came in with a concentration for half-maximal inhibition (IC50) in data set [9] of 66 µg/mL (≈ 152 µM). Besides, the Activity in [10] was below 1%.

Take `O=c1c2ccccc2nc(/C=C/c2ccccc2[N+](=O)[O-])n1-c1cccc(O)c1`: the MIC was 128 µg/mL (≈ 332 µM) in [7]; at least 8 µg/mL in [11]; at least 16 µg/mL in data set [12]; at least 16 µg/mL in data set [13]; at least 16 µg/mL in data set [14]; at least 16 µg/mL in data set [15]. Besides, the MIC in [16] was at least 16 µg/mL.
